In brackets after ≈: the same amount, converted by molar mass. Activity calls are given as the source filed them. The rule behind the calls is not given here.
Columns and labels:
[1] = n-Octanol/water partition coefficient, log P of the compound by HPLC analysis; assay type: physicochemical
Outline: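 Log P from n-octanol/water partition coefficient determined by HPLC method.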

[2] = system: Mycobacterium tuberculosis; assay: Antitubercular activity against replicating stage Mycobacterium tuberculosis H37Rv ATCC 27294 after 7 days by Resazurin microtiter assay; assay type: functional; conditions: H37Rv ATCC 27294, 168 h
[3] = Selectivity index, ratio of IC50 for human MRC5 cells to IC50 for replicating stage Mycobacterium tuberculosis H37Rv ATCC 27294; assay type: toxicity; conditions: read-out: Selectivity Index
[4] = system: MRC5; assay: Cytotoxicity against human MRC5 cells assessed as reduction in cell viability after 24 hrs by fluorescence assay; assay type: cell-based; conditions: MRC5, 24 h
Outline: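 MRC-5 human lung fibroblasts; cytotoxicity reported as IC50.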

[5] = system: Candida albicans; assay: Antimicrobial activity against Candida albicans ATCC 10231 at 200 uM incubated for 48 hrs; assay type: functional
[6] = system: Mycobacterium tuberculosis; assay: Antitubercular activity against dormant stage Mycobacterium tuberculosis H37Rv ATCC 27294 incubated for 10 days in anaerobic condition followed by incubation for 28 hrs in ambient gaseous condition measured after day 11 by two fold serial dilution assay; assay type: functional
[7] = system: Staphylococcus aureus; assay: Antimicrobial activity against Staphylococcus aureus ATCC 29213 at 200 uM incubated for 16 hrs; assay type: functional
[8] = system: Escherichia coli; assay: Antimicrobial activity against Escherichia coli ATCC 25922 at 200 uM incubated for 16 hrs; assay type: functional
[9] = system: Mycobacterium tuberculosis; assay: Antitubercular activity against Mycobacterium tuberculosis H37Rv ATCC 27294 under normal pH 6.8 condition; assay type: functional
[10] = system: Mycobacterium tuberculosis; assay: Growth inhibition of Mycobacterium tuberculosis H37Rv exposed to plasma from BALB/c mouse treated with 20 mg/kg, po administered through carboxymethylcellulose vehicle as single oral dose per gavage after 1 hr by Resazurin microtiter assay; assay type: functional; conditions: read-out: GI
Outline: (§1)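 The microemulsion was 10% cholesterol, 10% phosphatidylcholine/sodium oleate/polyoxyl 40 hydrogenated castor oil (3:6:8) and 80% phosphate buffer pH 7.4. Plasma taken at 0.3, 1, 2 or 4 h was tested by REMA for % Mtb growth inhibition, and plasma level was estimated against the in-vitro REMA MIC.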

[11] = system: Mycobacterium tuberculosis; assay: Growth inhibition of Mycobacterium tuberculosis H37Rv exposed to plasma from BALB/c mouse treated with 20 mg/kg, po administered through carboxymethylcellulose vehicle as single oral dose per gavage after 0.3 hrs by Resazurin microtiter assay; assay type: functional; conditions: read-out: GI; outline: as §1
[12] = system: Mycobacterium tuberculosis; assay: Growth inhibition of Mycobacterium tuberculosis H37Rv exposed to plasma from BALB/c mouse treated with 20 mg/kg, po administered through microemulsion vehicle as single oral dose per gavage after 4 hrs by Resazurin microtiter assay; assay type: functional; conditions: read-out: GI; outline: as §1
[13] = system: Mycobacterium tuberculosis; assay: Growth inhibition of Mycobacterium tuberculosis H37Rv exposed to plasma from BALB/c mouse treated with 20 mg/kg, po administered through microemulsion vehicle as single oral dose per gavage after 2 hrs by Resazurin microtiter assay; assay type: functional; conditions: read-out: GI; outline: as §1
[14] = system: Mycobacterium tuberculosis; assay: Growth inhibition of Mycobacterium tuberculosis H37Rv exposed to plasma from BALB/c mouse treated with 20 mg/kg, po administered through carboxymethylcellulose vehicle as single oral dose per gavage after 2 hrs by Resazurin microtiter assay; assay type: functional; conditions: read-out: GI; outline: as §1
[15] = system: Mycobacterium tuberculosis; assay: Growth inhibition of Mycobacterium tuberculosis H37Rv exposed to plasma from BALB/c mouse treated with 20 mg/kg, po administered through microemulsion vehicle as single oral dose per gavage after 1 hr by Resazurin microtiter assay; assay type: functional; conditions: read-out: GI; outline: as §1
[16] = system: Mycobacterium tuberculosis; assay: Growth inhibition of Mycobacterium tuberculosis H37Rv exposed to plasma from BALB/c mouse treated with 20 mg/kg, po administered through carboxymethylcellulose vehicle as single oral dose per gavage after 4 hrs by Resazurin microtiter assay; assay type: functional; conditions: read-out: GI; outline: as §1
[17] = system: Mycobacterium tuberculosis; assay: Antitubercular activity against Mycobacterium tuberculosis H37Rv ATCC 27294 under acidic pH 6 condition; assay type: functional
[18] = system: Mycobacterium tuberculosis; assay: Growth inhibition of Mycobacterium tuberculosis H37Rv exposed to plasma from BALB/c mouse treated with 20 mg/kg, po administered through microemulsion vehicle as single oral dose per gavage after 0.3 hrs by Resazurin microtiter assay; assay type: functional; conditions: read-out: GI; outline: as §1

| SMILES | logP [1] | MIC90 [2] [µM] | selectivity ratio [3] | IC50 [4] [µM] | other results |
| --- | --- | --- | --- | --- | --- |
| N#Cc1c(-c2ccco2)[n+]([O-])c2ccc(C3OCCO3)cc2[n+]1[O-] | 2 | 5.2 (≈ 1.69 µg/mL) | 6.8 | 35.7 |  |
| N#Cc1c(-c2ccc(F)cc2)[n+]([O-])c2ccc(C3OCCO3)cc2[n+]1[O-] | 1.3 | 24.3 (≈ 8.59 µg/mL) | 0.9 | 21.8 |  |
| Nc1ccc(C(=O)N/N=C/c2ccc3no[n+]([O-])c3c2)cc1 | 1.2 | 10.7 (≈ 3.17 µg/mL) | 78.9 | 841 | Activity [5]: inactive; MIC90 [6]: > 10 µM; Activity [7]: inactive; Activity [8]: inactive |
| Nc1ccccc1C(=O)N/N=C/c1ccc2no[n+]([O-])c2c1 | 2 | 12.3 (≈ 3.66 µg/mL) | 9.9 | 122 |  |
| CC(C)(C)c1ccc(C(=O)N/N=C/c2ccc3no[n+]([O-])c3c2)cc1 | 3.8 | 3.9 (≈ 1.32 µg/mL) | 6.3 | 25.2 |  |
| NC(=O)c1c(COc2cccc(/C=N/NC(=O)c3ccncc3)c2)no[n+]1[O-] | 1.3 | 0.4 (≈ 0.153 µg/mL) | 3200 | 1280 | MIC90 [6]: 4.2 µM (≈ 1.61 µg/mL) |
| O=C(N/N=C/c1ccc2no[n+]([O-])c2c1)c1ccccc1 | 2.2 | 8.3 (≈ 2.34 µg/mL) | 15.6 | 130 |  |
| O=C(N/N=C/c1ccc2no[n+]([O-])c2c1)c1cccc(O)c1 | 1.2 | > 62 |  |  |  |
| COc1ccc(-c2c(C#N)[n+]([O-])c3cc(C4OCCO4)ccc3[n+]2[O-])cc1 | 1.4 | 12 (≈ 4.38 µg/mL) | 1.2 | 15 |  |
| N#Cc1c(-c2ccccc2)[n+]([O-])c2ccc(/C=N/NC(=O)c3ccncc3)cc2[n+]1[O-] | 1 | 39.7 (≈ 16.3 µg/mL) | 0.5 | 21 |  |
| N#Cc1c(-c2cccs2)[n+]([O-])c2ccc(C3OCCO3)cc2[n+]1[O-] | 1.9 | 12.1 (≈ 4.13 µg/mL) | 1.4 | 17.3 |  |
| N#Cc1c(-c2ccccc2)[n+]([O-])c2ccc(C3OCCO3)cc2[n+]1[O-] | 0.7 | 30.8 (≈ 10.3 µg/mL) | 0.9 | 31.9 |  |
| CO[C@H]1/C=C/O[C@@]2(C)Oc3c(C)c(O)c4c(O)c(c(/C=N/N5CCN(C)CC5)c(O)c4c3C2=O)NC(=O)/C(C)=C\C=C\[C@H](C)[C@H](O)[C@@H](C)[C@@H](O)[C@@H](C)[C@H](OC(C)=O)[C@@H]1C [RIFAMPIN] |  |  |  |  | MIC90 [9]: 0.05 µM (≈ 0.0411 µg/mL); inhibition in vivo at 20 mg/kg [10]: 84%; inhibition in vivo at 20 mg/kg [11]: 73.7%; inhibition in vivo at 20 mg/kg [12]: 91%; inhibition in vivo at 20 mg/kg [13]: 76.3%; inhibition in vivo at 20 mg/kg [14]: 62.3%; inhibition in vivo at 20 mg/kg [15]: 63%; inhibition in vivo at 20 mg/kg [16]: 68%; MIC90 [17]: 0.02 µM (≈ 0.0165 µg/mL); inhibition in vivo at 20 mg/kg [18]: 66.3% |
| O=C(N/N=C/c1ccc2no[n+]([O-])c2c1)c1ccccc1O | 1.3 | > 62 |  |  |  |
| NC(=O)c1c(COc2ccccc2/C=N/NC(=O)c2ccncc2)no[n+]1[O-] | 1.3 | 0.42 (≈ 0.161 µg/mL) | 2030 | 854 | MIC90 [6]: 7.72 µM (≈ 2.95 µg/mL) |
| NC(=O)c1c(COc2ccc(/C=N/NC(=O)c3ccncc3)cc2)no[n+]1[O-] | 1.3 | 0.43 (≈ 0.164 µg/mL) | 2700 | 1160 | MIC90 [6]: 2.04 µM (≈ 0.78 µg/mL) |
| Nc1cccc(C(=O)N/N=C/c2ccc3no[n+]([O-])c3c2)c1 | 1.4 | 17.8 (≈ 5.29 µg/mL) | 4.6 | 82.1 |  |
| N#Cc1c(-c2ccc(Cl)cc2)[n+]([O-])c2ccc(C3OCCO3)cc2[n+]1[O-] | 1.8 | 16.2 (≈ 5.99 µg/mL) | 0.8 | 12.6 |  |
| NNC(=O)c1ccncc1 [ISONIAZID] |  | 0.1 (≈ 0.0137 µg/mL) |  |  | MIC90 [6]: 1.11 µM (≈ 0.152 µg/mL) |
| O=C(N/N=C/c1ccc2no[n+]([O-])c2c1)c1ccc([N+](=O)[O-])cc1 | 0.9 | 5.29 (≈ 1.73 µg/mL) |  |  | Activity [5]: inactive; Activity [7]: inactive; Activity [8]: inactive |
| O=C(N/N=C/c1ccc2no[n+]([O-])c2c1)c1ccc(O)cc1 | 1.2 | > 62 |  |  | Activity [5]: inactive; Activity [7]: inactive; Activity [8]: inactive |
| N#Cc1c(-c2ccc(OC(F)(F)F)cc2)[n+]([O-])c2ccc(C3OCCO3)cc2[n+]1[O-] | 2.2 | 15.4 (≈ 6.46 µg/mL) | 4.3 | 66.8 |  |
| Cc1ccc(-c2c(C#N)[n+]([O-])c3cc(C4OCCO4)ccc3[n+]2[O-])cc1 | 1.6 | 16.5 (≈ 5.76 µg/mL) | 1.1 | 17.2 |  |
